Converted amounts (≈) assume the structure as drawn. The source made the active and inactive calls. No cut-off for these calls is given here.
Tests used:
[1] = molecular target: T1, Induced myeloid leukemia cell differentiation protein Mcl-1 (Homo sapiens, UniProt Q07820); experiment: Binding affinity to his-tagged Mcl-1 (unknown origin) expressed in Escherichia coli BL21 (DE3) cells by ITC analysis
Summary of the method: (§1)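 Isothermal titration calorimetry at 25 °C in 20 mM Tris pH 8.0, 150 mM NaCl, 1% DMSO; twelve 3 μL injections of 300 μM ligand into 30 μM protein. Heats corrected against buffer-only titrations run the same way, and Kd obtained by integrating the raw data and fitting to a one-site model.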

[2] = molecular target: Bcl-2-like protein 1 (Homo sapiens, UniProt Q07817); experiment: Binding affinity to Bcl-xL (unknown origin)
Sequence of Bcl-2-like protein 1 (Q07817 whole entry): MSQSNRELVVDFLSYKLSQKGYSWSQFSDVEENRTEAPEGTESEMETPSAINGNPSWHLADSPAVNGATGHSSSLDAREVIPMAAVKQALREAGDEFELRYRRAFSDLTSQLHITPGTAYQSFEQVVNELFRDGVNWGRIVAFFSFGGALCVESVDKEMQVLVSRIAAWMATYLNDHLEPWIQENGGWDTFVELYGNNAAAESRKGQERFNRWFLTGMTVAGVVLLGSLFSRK

[3] = molecular target: Induced myeloid leukemia cell differentiation protein Mcl-1 (Homo sapiens, UniProt Q07820, R263A); experiment: Binding affinity to his-tagged Mcl-1 R263A mutant (unknown origin) expressed in Escherichia coli BL21 (DE3) cells by ITC analysis; summary of the method: as §1
Sequence of Induced myeloid leukemia cell differentiation protein Mcl-1 (Homo sapiens, UniProt Q07820, R263A) (Q07820 whole entry R263A): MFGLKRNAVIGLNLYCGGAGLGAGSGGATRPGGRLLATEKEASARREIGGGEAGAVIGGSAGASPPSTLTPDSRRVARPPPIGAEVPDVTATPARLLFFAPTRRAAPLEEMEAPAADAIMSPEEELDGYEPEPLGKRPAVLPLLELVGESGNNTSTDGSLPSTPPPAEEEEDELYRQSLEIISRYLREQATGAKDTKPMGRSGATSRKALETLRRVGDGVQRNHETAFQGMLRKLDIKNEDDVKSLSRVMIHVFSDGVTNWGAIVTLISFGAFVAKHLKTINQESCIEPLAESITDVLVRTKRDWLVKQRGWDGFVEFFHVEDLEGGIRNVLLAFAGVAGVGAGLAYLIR

[4] = system: NCI-H23; experiment: Ratio of IC50 for human HL60 cells to IC50 for human NCI-H23 cells; format: functional
[5] = Solubility of the compound in 9:1 ratio of water:ethanol by HPLC analysis; format: physicochemical; conditions: 9:1 water:ethanol
[6] = Solubility of the compound in 100 % ethanol by HPLC analysis; format: physicochemical
[7] = molecular target: T1, Induced myeloid leukemia cell differentiation protein Mcl-1; experiment: Binding affinity to Mcl-1 (unknown origin) by two-dimensional [15N/1H] NMR analysis
[8] = molecular target: Apoptosis regulator Bcl-2 (Homo sapiens) (UniProt P10415); experiment: Binding affinity to recombinant human Bcl-2
Sequence of Apoptosis regulator Bcl-2 (Homo sapiens) (P10415 whole entry): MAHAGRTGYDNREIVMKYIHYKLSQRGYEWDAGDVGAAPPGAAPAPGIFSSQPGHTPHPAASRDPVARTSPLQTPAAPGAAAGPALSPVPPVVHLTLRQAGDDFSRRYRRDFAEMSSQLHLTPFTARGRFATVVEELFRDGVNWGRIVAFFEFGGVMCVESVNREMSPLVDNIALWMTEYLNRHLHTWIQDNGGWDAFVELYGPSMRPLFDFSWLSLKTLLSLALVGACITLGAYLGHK

[9] = system: NCI-H23; experiment: Induction of apoptosis in human NCI-H23 cells after 48 hrs by annexin V flow cytometry; format: functional, cell-based; conditions: NCI-H23, 48 h
Summary of the method: (§2)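 Cells exposed to graded concentrations of ligand for 48 h; percentage of apoptotic cells measured by Annexin V flow cytometry, and IC50 taken from the concentration–response.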

[10] = system: H22; experiment: Induction of apoptosis in mouse H22 cells after 48 hrs by annexin V flow cytometry; format: functional, cell-based; conditions: H22, 48 h; summary of the method: as §2
[11] = system: MCF7; experiment: Induction of apoptosis in human MCF7 cells after 48 hrs by annexin V flow cytometry; format: functional, cell-based; conditions: MCF7, 48 h; summary of the method: as §2
[12] = system: HL-60; experiment: Induction of apoptosis in human HL60 cells after 48 hrs by annexin V flow cytometry; format: functional, cell-based; conditions: HL-60, 48 h; summary of the method: as §2

T1 sequence (Q07820 whole entry): as the sequence (Q07820 whole entry R263A) above, with A263R counted along it

Compound	Kd ([1]; read-out: Kd) [µM]	Kd ([1]; read-out: pKd (converted)) [µM]	further results
O=C1C(=O)c2cccc3cccc1c23 [ACENAPHTHOQUINONE]	325	324	–
CCC(C)(C)c1ccc(Oc2ccc3c(=C(C#N)C#N)c(=O)c4cccc2c43)cc1	1.45	1.45	–
NC(=O)c1ccccc1C(=O)c1ccc(Sc2ccc(Cl)cc2)c([N+](=O)[O-])c1	–	–	Ki [2]: 0.5 µM
CC(C)c1ccc(Oc2ccc3c(=C(C#N)C#N)c(=O)c4cccc2c43)cc1	3.71	3.72	–
N#CCC(=O)NCc1ccccc1	1.58	1.58	Kd [3]: 90.8 µM
N#C/C(=C\C=C\c1ccccc1)C(=O)NCc1ccccc1	0.16	0.158	Ratio IC50 [4]: 100; solubility [5]: 200 µg/mL; solubility [6]: 4000 µg/mL (≈ 13.9 mM); Kd [3]: 6.72 µM; Activity [7]: Active; Activity [8]: inactive; IC50 [9]: 0.38 µM; IC50 [10]: 3.2 µM; IC50 [11]: 5.4 µM; IC50 [12]: 47.2 µM
N#CCC(N)=O [CYANOACETAMIDE]	13.5	13.5	Kd [3]: > 1000 µM
Cc1cc2c(C(C)C)c(O)c(O)c(C=O)c2c(O)c1-c1c(C)cc2c(C(C)C)c(O)c(O)c(C=O)c2c1O [GOSSYPOL]	2.65	2.63	–
CNC(=O)CC#N	8.27	8.32	–
C1CSCCN1 [THIOMORPHOLINE]	> 1000	–	–
O=C(Nc1cc(S(=O)(=O)c2ccc(Cl)cc2)ccc1Cl)c1cc(Cl)cc(Br)c1O	–	–	Ki [2]: 4.1 µM
N#CC1=C2C(=NC1=O)c1cccc3cccc2c13	1.83	1.82	–
COc1ccc(Oc2ccc3c(=C(C#N)C#N)c(=O)c4cccc2c43)cc1	4.93	4.9	–
COC1=CC(c2cc3ccccc3[nH]2)=N/C1=C/c1[nH]cc(C)c1C	–	–	Ki [2]: 4.69 µM
N#C/C(=C\c1ccccc1)C(N)=O	2.21	2.19	–
N#CC(C#N)=c1c(=O)c2cccc3cccc1c32	52.3	52.5	Kd [3]: 51.4 µM
CCNC(=O)CC#N	6.65	6.61	–
CCCNC(=O)CC#N	4.28	4.27	–
N#C/C(=C\C=C\c1ccccc1)C(N)=O	1.06	1.07	Kd [3]: 46.2 µM
N#Cc1c(-c2ccc3c(c2)OCO3)cc(-c2ccccc2O)[nH]c1=O	–	–	Ki [2]: 5.1 µM
CCCC(CSc1ccccc1)Nc1ccc(S(=O)(=O)NC(=O)c2ccc(N3CCN(Cc4ccccc4-c4ccc(Cl)cc4)CC3)cc2)cc1[N+](=O)[O-] (configuration not stated)	–	–	Ki [2]: 0.021 µM
N#CC(C#N)=c1c(=O)c2cccc3c(Oc4ccc(Cl)cc4)ccc1c32	4.24	4.27	–
